According to paper PMC3825860 (Journal of Ginseng Research, 2013):

Key:
[1] = assay type: in vivo, human
How it was run: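 10 healthy male Korean volunteers, fasted from the night before until 1 PM, took 9 g extract orally with 100 mL water at 8 AM. Heparinised blood was drawn predose and at 4–14 h hourly, 24 and 36 h, and plasma was stored at -70℃. LC-MS/MS used a digoxin internal standard, an ODS column with methanol:water gradient, and 2–100 ng/mL plasma standards. Non-compartmental analysis used trapezoidal AUC, reported as mean±SD.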

[2] = oral ginseng powder, healthy men, some individual variation; cited from earlier work

plasma concentration at 36 h after taking the extract ([1]; single oral 9 g Korean Red Ginseng extract, detected in 8 subjects) [ng/mL]	AUC(0-inf) ([1]; male, human, plasma, po) [µg·h/mL]	AUC(0-t) ([1]; male, human, plasma, po) [µg·h/mL]	half-life ([1]; male, human, plasma, po) [h]	Structure (SMILES)	time of detection after oral administration [2] [h]
0.90 ± 0.74	–	–	–	CC(C)=CCC[C@](C)(O[C@@H]1O[C@H](CO)[C@@H](O)[C@H](O)[C@H]1O)[C@H]1CC[C@]2(C)[C@@H]1[C@H](O)C[C@@H]1[C@@]3(C)CC[C@H](O)C(C)(C)[C@@H]3CC[C@]12C [Compound K, 20-O-β-Ɗ-glucopyranosyl-20(S)-protopanaxadiol]	8
–	0.308 ± 0.146	0.102 ± 0.051	58.5 ± 14.3	CC(C)=CCC[C@](C)(O[C@@H]1O[C@H](CO[C@@H]2O[C@H](CO)[C@@H](O)[C@H](O)[C@H]2O)[C@@H](O)[C@H](O)[C@H]1O)[C@H]1CC[C@]2(C)[C@@H]1[C@H](O)C[C@@H]1[C@@]3(C)CC[C@H](O[C@@H]4O[C@H](CO)[C@@H](O)[C@H](O)[C@H]4O[C@@H]4O[C@H](CO)[C@@H](O)[C@H](O)[C@H]4O)C(C)(C)[C@@H]3CC[C@]12C [Ginsenoside Rb1, ginsenoside Rb1]	–
